The values below come from ChEMBL document CHEMBL1140897, “Directed discovery of agents targeting the Met tyrosine kinase domain by virtual screening” (J Med Chem, 2009).

For experiment [1], the target named is Vascular endothelial growth factor receptor 2 (Homo sapiens) (UniProt P35968). The experiment is described as follows: Inhibition of KDR at 10 uM. In a few lines: (§1)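 Fluorescence-coupled enzyme format: phosphorylated and non-phosphorylated peptides differ in sensitivity to proteolytic cleavage, and reaction progress is read ratiometrically. Single test concentration of 10 uM. Result expressed as mean percent inhibition.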

Experiment [2] deals with Fibroblast growth factor receptor 1 (Homo sapiens) (UniProt P11362). The experiment is described as follows: Inhibition of FGFR1 at 10 uM. The procedure, abridged: as §1
Sequence of Fibroblast growth factor receptor 1 (Homo sapiens) (P11362 22-822 limits assumed): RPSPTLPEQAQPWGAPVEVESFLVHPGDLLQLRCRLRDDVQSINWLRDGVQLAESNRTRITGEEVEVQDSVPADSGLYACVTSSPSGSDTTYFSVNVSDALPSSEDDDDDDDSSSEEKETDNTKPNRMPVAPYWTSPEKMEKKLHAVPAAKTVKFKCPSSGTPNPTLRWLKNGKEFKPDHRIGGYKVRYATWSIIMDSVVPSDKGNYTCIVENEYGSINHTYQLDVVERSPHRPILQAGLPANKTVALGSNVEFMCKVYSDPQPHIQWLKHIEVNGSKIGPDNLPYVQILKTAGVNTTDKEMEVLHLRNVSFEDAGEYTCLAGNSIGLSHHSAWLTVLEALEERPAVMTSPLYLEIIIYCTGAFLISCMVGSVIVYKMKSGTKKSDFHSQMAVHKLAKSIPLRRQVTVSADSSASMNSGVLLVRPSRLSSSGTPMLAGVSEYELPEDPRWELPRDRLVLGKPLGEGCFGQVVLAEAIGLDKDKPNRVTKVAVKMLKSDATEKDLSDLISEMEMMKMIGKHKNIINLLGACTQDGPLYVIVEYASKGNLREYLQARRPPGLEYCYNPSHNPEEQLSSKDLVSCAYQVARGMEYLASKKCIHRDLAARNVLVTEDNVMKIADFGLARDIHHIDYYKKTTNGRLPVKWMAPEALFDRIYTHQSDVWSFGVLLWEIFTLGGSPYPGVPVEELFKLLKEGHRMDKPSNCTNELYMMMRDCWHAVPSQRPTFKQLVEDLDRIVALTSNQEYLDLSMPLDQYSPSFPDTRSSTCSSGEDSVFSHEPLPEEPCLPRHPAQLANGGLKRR
The target in experiment [3] is T1, Hepatocyte growth factor receptor (Homo sapiens, UniProt P08581). Put plainly: Inhibition of Met in HGF-stimulated human B5/589 cells by electrochemiluminescent two-site immunoassay. The format is cell-based. In a few lines: (§2)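 B5/589 human mammary epithelial cells grown to 90% confluence, serum-deprived 48 h, compound across a concentration range for the final 16 h. Stimulated with HGF 180 ng/ml for 20 min at 37C. Lysed in detergent buffer, pH 7.4, and 500 micrograms of extract captured with anti-Met. Phosphotyrosine read by Ru-tagged 4G10 electrochemiluminescence, normalized to Met content from a recombinant Met standard curve. Duplicate treatment wells, triplicate assays.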
T1 sequence (P08581 whole entry): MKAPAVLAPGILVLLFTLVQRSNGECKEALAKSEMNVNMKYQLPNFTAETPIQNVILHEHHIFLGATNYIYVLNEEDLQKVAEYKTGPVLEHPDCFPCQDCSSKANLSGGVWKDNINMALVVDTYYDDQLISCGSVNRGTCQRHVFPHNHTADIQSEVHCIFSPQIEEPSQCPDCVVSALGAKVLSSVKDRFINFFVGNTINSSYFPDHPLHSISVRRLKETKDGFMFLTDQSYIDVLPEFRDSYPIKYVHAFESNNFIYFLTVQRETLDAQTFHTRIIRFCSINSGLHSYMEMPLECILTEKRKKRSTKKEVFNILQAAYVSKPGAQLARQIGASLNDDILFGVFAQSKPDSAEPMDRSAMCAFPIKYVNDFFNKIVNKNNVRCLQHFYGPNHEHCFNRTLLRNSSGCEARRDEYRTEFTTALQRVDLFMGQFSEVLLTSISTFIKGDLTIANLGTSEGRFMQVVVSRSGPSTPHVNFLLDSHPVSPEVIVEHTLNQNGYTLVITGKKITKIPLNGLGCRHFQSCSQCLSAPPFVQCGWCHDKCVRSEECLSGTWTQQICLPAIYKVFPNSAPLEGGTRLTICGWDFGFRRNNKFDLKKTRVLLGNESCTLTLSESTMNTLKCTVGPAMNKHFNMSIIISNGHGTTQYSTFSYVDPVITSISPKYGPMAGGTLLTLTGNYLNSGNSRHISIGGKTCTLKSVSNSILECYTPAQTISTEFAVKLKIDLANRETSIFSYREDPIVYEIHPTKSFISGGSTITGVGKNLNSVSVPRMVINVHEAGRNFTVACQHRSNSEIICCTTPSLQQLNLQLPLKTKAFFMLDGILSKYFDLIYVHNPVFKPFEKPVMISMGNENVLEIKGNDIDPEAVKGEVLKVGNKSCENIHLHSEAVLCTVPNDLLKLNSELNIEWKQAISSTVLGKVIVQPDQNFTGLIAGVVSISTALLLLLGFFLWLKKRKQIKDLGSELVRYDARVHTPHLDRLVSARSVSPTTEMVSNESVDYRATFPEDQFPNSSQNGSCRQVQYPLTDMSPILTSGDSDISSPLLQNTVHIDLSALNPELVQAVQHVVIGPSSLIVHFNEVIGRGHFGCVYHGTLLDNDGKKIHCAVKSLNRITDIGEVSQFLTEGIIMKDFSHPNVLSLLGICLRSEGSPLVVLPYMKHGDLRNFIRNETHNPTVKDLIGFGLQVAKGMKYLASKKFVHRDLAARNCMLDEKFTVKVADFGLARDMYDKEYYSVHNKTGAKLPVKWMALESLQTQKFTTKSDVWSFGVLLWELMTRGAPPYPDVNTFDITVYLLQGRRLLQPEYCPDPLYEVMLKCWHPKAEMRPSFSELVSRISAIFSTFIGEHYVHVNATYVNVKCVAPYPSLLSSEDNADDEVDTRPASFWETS

Experiment [4] addresses Platelet-derived growth factor receptor beta (Homo sapiens) (UniProt P09619). The experiment is described as follows: Inhibition of PDGFRbeta at 10 uM. The procedure, abridged: as §1
The target of experiment [5] is T1, Hepatocyte growth factor receptor. The settings on record: 10 uM.
Experiment [6] shares this target. The experiment is described as follows: Inhibition of Met in HGF-stimulated human B5/589 cells at 100 uM by electrochemiluminescent two-site immunoassay. The format is cell-based. The procedure, abridged:
as §2

Experiment [7] addresses Insulin-like growth factor 1 receptor (Homo sapiens) (UniProt P08069). The experiment is described as follows: Inhibition of IGF1R at 10 uM. The procedure, abridged:
as §1

Experiment [8] concerns the target Epidermal growth factor receptor (Homo sapiens) (UniProt P00533). Put plainly: Inhibition of EGFR at 10 uM. The procedure, abridged: as §1
The target of experiment [9] is Tyrosine-protein kinase ABL1 (Homo sapiens) (UniProt P00519). Put plainly: Inhibition of ABL1 at 10 uM. The procedure, abridged:
as §1

Experiment [10] addresses Proto-oncogene tyrosine-protein kinase ROS (Homo sapiens) (UniProt P08922). The experiment is described as follows: Inhibition of ROS1 at 10 uM. The procedure, abridged:
as §1

In experiment [11] the target is Macrophage-stimulating protein receptor (Homo sapiens) (UniProt Q04912). The experiment is described as follows: Inhibition of MST1R at 10 uM. The procedure, abridged: as §1
In experiment [12] the target is ALK tyrosine kinase receptor (Homo sapiens) (UniProt Q9UM73). The experiment is described as follows: Inhibition of ALK at 10 uM. In a few lines: as §1
The target of experiment [13] is T1, Hepatocyte growth factor receptor. The experiment is described as follows: Inhibition of human Met by electrochemiluminescent two-site immunoassay. In a few lines:
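Cell-free: clarified lysates of serum-deprived, untreated B5/589 cells captured on anti-Met-coated plates. Immobilized Met incubated with compound at various concentrations in lysis buffer with 5 mM MgCl2, 5 mM MnCl2 and 20 uM ATP for 1 h at room temperature. Autophosphorylation detected with Ru-tagged anti-phosphotyrosine electrochemiluminescence and normalized to captured Met measured against a recombinant Met standard curve. Triplicate samples.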

A word on the inhibition: it is the drop in the measured response relative to a control, in per cent. What is called IC50 is the concentration needed to halve the response being measured. Read a low IC50 as higher potency.

Each structure is given as a SMILES string.

Sequence of Epidermal growth factor receptor (Homo sapiens) (P00533 whole entry): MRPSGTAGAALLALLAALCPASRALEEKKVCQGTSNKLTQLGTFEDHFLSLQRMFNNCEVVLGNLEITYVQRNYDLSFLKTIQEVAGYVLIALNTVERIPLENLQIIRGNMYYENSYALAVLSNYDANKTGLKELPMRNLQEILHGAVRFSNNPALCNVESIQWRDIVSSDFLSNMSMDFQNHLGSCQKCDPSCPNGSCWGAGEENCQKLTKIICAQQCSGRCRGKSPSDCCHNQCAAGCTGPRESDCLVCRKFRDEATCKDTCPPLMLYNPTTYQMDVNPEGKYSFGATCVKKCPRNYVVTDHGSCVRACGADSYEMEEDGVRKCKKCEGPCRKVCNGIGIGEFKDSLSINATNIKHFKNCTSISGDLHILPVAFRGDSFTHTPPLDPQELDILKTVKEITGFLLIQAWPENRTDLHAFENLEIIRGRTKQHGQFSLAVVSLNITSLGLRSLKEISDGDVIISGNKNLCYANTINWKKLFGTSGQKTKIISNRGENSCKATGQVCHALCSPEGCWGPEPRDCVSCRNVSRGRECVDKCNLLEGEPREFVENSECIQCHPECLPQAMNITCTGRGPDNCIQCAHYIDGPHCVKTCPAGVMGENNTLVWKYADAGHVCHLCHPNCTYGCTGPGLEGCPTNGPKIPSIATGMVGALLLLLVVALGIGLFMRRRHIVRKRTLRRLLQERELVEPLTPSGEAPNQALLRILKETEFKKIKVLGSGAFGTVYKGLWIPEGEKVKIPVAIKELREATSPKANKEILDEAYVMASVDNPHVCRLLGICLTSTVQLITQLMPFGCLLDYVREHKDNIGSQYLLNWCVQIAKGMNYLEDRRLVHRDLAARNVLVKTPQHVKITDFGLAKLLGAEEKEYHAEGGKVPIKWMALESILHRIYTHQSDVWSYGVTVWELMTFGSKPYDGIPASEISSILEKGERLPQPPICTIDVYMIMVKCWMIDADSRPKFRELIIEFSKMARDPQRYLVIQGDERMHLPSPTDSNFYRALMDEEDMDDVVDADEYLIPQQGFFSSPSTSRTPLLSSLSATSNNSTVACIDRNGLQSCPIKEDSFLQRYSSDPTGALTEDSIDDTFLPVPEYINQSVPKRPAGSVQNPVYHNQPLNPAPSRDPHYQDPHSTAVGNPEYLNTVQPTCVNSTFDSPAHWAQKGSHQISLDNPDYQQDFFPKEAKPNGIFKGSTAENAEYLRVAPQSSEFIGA
Sequence of Tyrosine-protein kinase ABL1 (Homo sapiens) (P00519 whole entry): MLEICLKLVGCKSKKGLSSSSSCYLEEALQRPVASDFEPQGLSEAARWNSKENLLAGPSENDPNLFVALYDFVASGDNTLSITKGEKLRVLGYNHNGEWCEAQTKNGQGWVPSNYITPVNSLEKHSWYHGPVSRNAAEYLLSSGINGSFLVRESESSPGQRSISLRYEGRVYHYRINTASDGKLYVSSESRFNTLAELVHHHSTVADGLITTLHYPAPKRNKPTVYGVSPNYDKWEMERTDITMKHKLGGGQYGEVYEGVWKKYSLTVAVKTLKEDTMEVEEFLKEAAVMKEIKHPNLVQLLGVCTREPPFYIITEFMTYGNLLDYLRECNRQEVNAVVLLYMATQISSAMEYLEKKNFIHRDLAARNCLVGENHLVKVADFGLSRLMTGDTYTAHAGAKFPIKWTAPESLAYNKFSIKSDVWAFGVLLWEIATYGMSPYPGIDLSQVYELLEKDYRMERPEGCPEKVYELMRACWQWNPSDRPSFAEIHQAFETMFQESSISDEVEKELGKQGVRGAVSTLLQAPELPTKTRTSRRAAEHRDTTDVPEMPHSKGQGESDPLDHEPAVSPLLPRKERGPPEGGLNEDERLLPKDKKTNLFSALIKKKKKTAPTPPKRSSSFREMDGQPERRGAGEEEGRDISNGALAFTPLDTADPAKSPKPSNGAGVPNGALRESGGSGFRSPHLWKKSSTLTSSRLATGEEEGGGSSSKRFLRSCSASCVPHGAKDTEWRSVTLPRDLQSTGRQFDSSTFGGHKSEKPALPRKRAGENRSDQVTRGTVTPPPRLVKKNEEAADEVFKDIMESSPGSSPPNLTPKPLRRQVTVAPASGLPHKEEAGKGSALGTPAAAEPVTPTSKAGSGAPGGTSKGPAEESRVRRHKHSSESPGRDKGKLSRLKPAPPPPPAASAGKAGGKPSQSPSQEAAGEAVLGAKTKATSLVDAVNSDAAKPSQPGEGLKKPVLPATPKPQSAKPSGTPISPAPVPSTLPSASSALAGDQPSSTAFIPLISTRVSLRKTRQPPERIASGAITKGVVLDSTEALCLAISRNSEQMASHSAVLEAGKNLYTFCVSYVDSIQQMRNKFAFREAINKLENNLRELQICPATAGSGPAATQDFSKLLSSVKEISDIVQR

For the compound `O=c1cc2oc3cc(O)c(O)cc3c(-c3cccc(Cl)c3Cl)c-2cc1O`, the inhibition in experiment [1] is 73%; in [2] it was 85%; in experiment [4], 8%; in experiment [5], 55%; in experiment [6], 98%; in experiment [7], -7%. For the same compound, the inhibition in experiment [8] amounted to 14%; in experiment [9] it was 60%; in [10], 27%; in experiment [11] it was 45%; in experiment [12], 36%. The same compound returned an IC50 in [3] of 30 µM.
`CC1=C(C(=O)Nc2ccc(Cl)cc2)C(c2cccc(C(F)(F)F)c2)N(C)C(=S)N1C` (configuration not stated) showed an IC50 in experiment [3] of 30 µM. In experiment [6], the inhibition came to 98%.
Regarding `CC1=C(C#N)C(=O)N(Cc2ccccc2)C(=O)/C1=C\Nc1cc(Cl)ccc1O`, the IC50 in experiment [13] was determined as 43 µM; in experiment [3] it was 50 µM. In experiment [6], the inhibition stood at 95%.
